The text below walks through data of publication PMC5591795 (Clinical Pharmacokinetics, 2017).

Where two headings read alike, the source gives them in different places. Numbered stars: 1 amine (or outer) side, 2 acyl side, 3 side chain; on linkers, the order of the positions; unused ones are H or OH. Bridge positions count the residues as written; N and C are the ends. Square brackets hold non-standard residues; d marks the D form. Peptide text beside a SMILES is read from it. * marks the point of attachment. hTyr(3S-OH,4S-OH,3'-OSO3H) = N[C@H](C(=O)O)[C@H](O)[C@@H](O)c1ccc(O)c(OS(=O)(=O)O)c1; Orn(4R-OH,5R-OH) = O=C([C@H](C[C@@H](O)[C@@H](O)N[*:3])N[*:1])[*:2]; Pro(3S-OH,4S-Me) = C[C@H]1CN[C@H](C(=O)O)[C@H]1O; X1 = CCCCCOc1ccc(-c2cc(-c3ccc(C(=O)*)cc3)no2)cc1; Gln(3R-OH) = NC(=O)C[C@@H](O)[C@H](N)C(=O)O; Hyp = O=C(O)[C@@H]1C[C@@H](O)CN1

The conditions of data set [1]: cited from earlier work.
Data set [2] in a line: Population pharmacokinetic model of micafungin in ICU patients. The format is in vivo. The conditions noted are these: human, plasma, iv, 100 mg. Summed up: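 ICU adults (n = 20; suspected or proven fungal infection) received 100 mg QD IV over ~1 h. Plasma was sampled on day 3 (±1) pre-dose and 0.5–24 h post start infusion, on day 7 (±1) in six samples to 24 h, and as daily troughs. Drug was measured by UPLC-fluorescence. The model was fitted by FOCE with interaction, with IOV on CL and V and albumin, CVVH and SOFA tested as covariates.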

For data set [3] the following is noted: cited from earlier work. This is another data set of the same source.
For data set [4] the following is noted: cited from earlier work. This is another data set of the same source.
For data set [5] the following is noted: statement without reference; cited from earlier work.

With caspofungin, the “CL and V in critically ill patients compared with healthy volunteers” value in data set [1] was “identical”.
On to `CCCCCOc1ccc(-c2cc(-c3ccc(C(=O)N[C@H]4C[C@@H](O)[C@@H](O)NC(=O)[C@@H]5[C@@H](O)[C@@H](C)CN5C(=O)[C@H]([C@H](O)CC(N)=O)NC(=O)[C@H]([C@H](O)[C@@H](O)c5ccc(O)c(OS(=O)(=O)O)c5)NC(=O)[C@@H]5C[C@@H](O)CN5C(=O)[C@H]([C@@H](C)O)NC4=O)cc3)no2)cc1` [micafungin] (X1-[Orn(4R-OH,5R-OH)]T[Hyp][hTyr(3S-OH,4S-OH,3'-OSO3H)][Gln(3R-OH)][Pro(3S-OH,4S-Me)]; lactam 1-C), for which the distribution volume (Vd) in data set [2] turned out to be 21.2 L. Further, the metabolism entry in data set [1] is on record as “only a small fraction is metabolised”. Also, in data set [1] (healthy volunteers), the CL is on record as 0.55 L/h; the “V (V 1 and V 2 together)” value is 13.9 L. In data set [3], the solubility in water entry was “freely soluble in water”. Moreover, the tolerability entry in data set [4] (doses of 8 mg/kg) is on record as “well tolerated”. Besides, in data set [4] (therapy with 150–200 mg QD), the tolerability result is on record as “well tolerated”. In addition, the protein binding entry in data set [5] is “highly protein bound”.
Turning to Anidulafungin, the “V in critically ill patients compared with healthy volunteers” value in data set [1] is given as “equal”.

Broadly, the Vd is a proportionality between amount in the body and measured concentration, not a real space.
